Measurements: ChEMBL document CHEMBL3112403, “Design, synthesis and evaluation of second generation MurF inhibitors based on a cyanothiophene scaffold” (Eur J Med Chem, 2014)

Assays:
Escherichia coli [1] = assay: Antibacterial activity against Escherichia coli ES100 harboring tolC deletion mutant assessed as growth inhibition by broth microdilution method; format: functional
Procedure, shortened: (§1)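 MIC by broth microdilution in Mueller-Hinton broth following CLSI guidelines. ES100 is the tolC derivative of AB734, and SM1411 is the acrAB derivative of 1411; both are efflux-deficient E. coli strains. Growth inhibition was read as the minimum inhibitory concentration.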

Staphylococcus aureus = assay: Antibacterial activity against Staphylococcus aureus SH1000 assessed as growth inhibition by broth microdilution method; format: functional
Procedure, shortened: (§2)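 MICs by broth microdilution in Mueller-Hinton broth following CLSI guidelines.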

Escherichia coli [2] = assay: Antibacterial activity against Escherichia coli SM1411 harboring acrAB deletion mutant assessed as growth inhibition by broth microdilution method; format: functional; procedure, shortened: as §1
[3] = Inhibition of Escherichia coli MurF ligase using D-Ala-D-Ala as substrate after 15 mins by malachite green assay
Procedure, shortened: (§3)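 After 15 min at 37 °C, Biomol reagent was added and phosphate read at 650 nm, in duplicate. RA was taken relative to a 5% DMSO control. IC50 was taken as the concentration giving 50% RA, from seven concentrations.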

Escherichia coli [4] = assay: Antibacterial activity against Escherichia coli 1411 assessed as growth inhibition by broth microdilution method; format: functional; procedure, shortened: as §2
Escherichia coli [5] = assay: Antibacterial activity against Escherichia coli AB734 assessed as growth inhibition by broth microdilution method in presence of polymyxin B nonapeptide; format: functional
Procedure, shortened: (§4)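 Broth microdilution MIC in Mueller-Hinton broth per CLSI, run with 4 µg/mL polymyxin B nonapeptide to permeabilize the outer membrane.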

[6] = target: T1, UDP-N-acetylmuramoyl-tripeptide--D-alanyl-D-alanine ligase (Streptococcus pneumoniae, UniProt Q9ZHC3); assay: Inhibition of Streptococcus pneumoniae MurF ligase using D-Ala-D-Ala as substrate after 15 mins by malachite green assay
T1 sequence (Q9ZHC3 whole entry): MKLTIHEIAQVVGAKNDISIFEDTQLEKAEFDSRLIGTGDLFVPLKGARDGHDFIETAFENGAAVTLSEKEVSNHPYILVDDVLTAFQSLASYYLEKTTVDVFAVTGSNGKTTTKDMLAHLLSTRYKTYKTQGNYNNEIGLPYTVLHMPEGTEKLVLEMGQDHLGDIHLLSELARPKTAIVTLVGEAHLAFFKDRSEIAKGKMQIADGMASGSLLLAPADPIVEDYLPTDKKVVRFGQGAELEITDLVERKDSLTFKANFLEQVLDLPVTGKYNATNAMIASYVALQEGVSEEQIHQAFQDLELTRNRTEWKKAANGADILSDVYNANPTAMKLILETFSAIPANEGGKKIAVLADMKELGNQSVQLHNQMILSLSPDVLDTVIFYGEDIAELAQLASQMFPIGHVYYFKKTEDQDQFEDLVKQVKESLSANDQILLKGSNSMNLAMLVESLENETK
Procedure, shortened: (§5)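 Purified S. pneumoniae MurF in 50 mM Hepes pH 8.0 with 50 mM MgCl2, 0.005% Triton X-114, 100 µM D-Ala-D-Ala, 50 µM UMtri-L-Lys and 250 µM ATP, with 5% DMSO final. After 15 min at 37 °C, Biomol reagent was added and absorbance read at 650 nm, in duplicate. RA was taken against a 5% DMSO control. IC50 was the 50% RA point from seven concentrations.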

Escherichia coli [7] = assay: Antibacterial activity against Escherichia coli AB734 assessed as growth inhibition by broth microdilution method; format: functional; procedure, shortened: as §2
Escherichia coli [8] = assay: Antibacterial activity against Escherichia coli 1411 assessed as growth inhibition by broth microdilution method in presence of polymyxin B nonapeptide; format: functional; procedure, shortened: as §4
[9] = target: T2, UDP-N-acetylmuramoyl-tripeptide--D-alanyl-D-alanine ligase (Streptococcus pneumoniae) (UniProt Q9ZHC3); assay: Inhibition of Streptococcus pneumoniae MurF ligase using D-Ala-D-Ala as substrate assessed as residual activity at 250 uM after 15 mins by malachite green assay; procedure, shortened: as §5
T2 sequence (whole entry): T1 sequence (Q9ZHC3 whole entry)

Escherichia coli [10] = assay: Inhibition of […] MurF ligase using D-Ala-D-Ala as substrate assessed as residual activity at 250 uM after 15 mins by malachite green assay; procedure, shortened: as §3

| SMILES | MIC (Escherichia coli [1]) | MIC (Staphylococcus aureus) | MIC (Escherichia coli [2]) | IC50 [3] | MIC (Escherichia coli [4]) | MIC (Escherichia coli [5]) | IC50 [6] | MIC (Escherichia coli [7]) | MIC (Escherichia coli [8]) | Activity [9] | Activity (Escherichia coli [10]) |
| --- | --- | --- | --- | --- | --- | --- | --- | --- | --- | --- | --- |
| Cl.N#Cc1c(NC(=O)c2cc(S(=O)(=O)NCCN)c(Cl)cc2Cl)sc2c1CCCC2 | 64 µg/mL | > 256 µg/mL | 128 µg/mL | 418 µM | > 256 µg/mL | 128 µg/mL | 219 µM | > 256 µg/mL | 128 µg/mL |  |  |
| N#Cc1c(NC(=O)c2cc(OCCNC(=O)C(F)(F)F)ccc2Cl)sc2c1CCNC2.O=C(O)C(F)(F)F | > 256 µg/mL | > 256 µg/mL | > 256 µg/mL |  | > 256 µg/mL | > 256 µg/mL |  | > 256 µg/mL | > 256 µg/mL | 99% | 91% |
| N#Cc1c(NC(=O)c2cc(OCC(N)=O)ccc2Cl)sc2c1CCCC2 |  |  |  |  |  |  |  |  |  | 87% | 74% |
| CC(C)(C)OC(=O)N1CCc2c(sc(NC(=O)c3cc(OCCNC(=O)C(F)(F)F)ccc3Cl)c2C#N)C1 | > 256 µg/mL | > 256 µg/mL | > 256 µg/mL |  | > 256 µg/mL | > 256 µg/mL |  | > 256 µg/mL | > 256 µg/mL | 96% | 102% |
| N#Cc1c(NC(=O)c2cc(OCCN)ccc2Cl)sc2c1CCN(Cc1ccc(C(=O)O)cc1)C2 | > 256 µg/mL | > 256 µg/mL | > 256 µg/mL | 336 µM | > 256 µg/mL | > 256 µg/mL | 663 µM | > 256 µg/mL | > 256 µg/mL |  |  |
| N#Cc1ccc(CN2CCc3c(sc(NC(=O)c4cc(OCCN)ccc4Cl)c3C#N)C2)cc1 | 32 µg/mL | 128 µg/mL | 64 µg/mL | 76 µM | < 256 µg/mL | 64 µg/mL | 107 µM | < 256 µg/mL | 64 µg/mL |  |  |
| N#Cc1c(NC(=O)c2cc(OCCN)ccc2Cl)sc2c1CCN(Cc1ccccc1)C2 | 16 µg/mL | 64 µg/mL | 32 µg/mL | 84 µM | 64 µg/mL | 32 µg/mL | 51 µM | 64 µg/mL | 32 µg/mL |  |  |
| N#Cc1ccc(CN2CCc3c(sc(NC(=O)c4cc(OCCNC(=O)C(F)(F)F)ccc4Cl)c3C#N)C2)cc1 | > 256 µg/mL | > 256 µg/mL | > 256 µg/mL |  | > 256 µg/mL | > 256 µg/mL |  | > 256 µg/mL | > 256 µg/mL | 55% | 45% |
| COC(=O)c1ccc(CN2CCc3c(sc(NC(=O)c4cc(OCCN)ccc4Cl)c3C#N)C2)cc1 | 32 µg/mL | 128 µg/mL | 64 µg/mL | 88 µM | > 256 µg/mL | 64 µg/mL | 109 µM | > 256 µg/mL | 64 µg/mL |  |  |
| Cl.N#Cc1c(NC(=O)c2cc(OCCNC(=N)N)ccc2Cl)sc2c1CCN(Cc1ccc(O)cc1)C2 | 4 µg/mL | 4 µg/mL | 16 µg/mL | 25 µM | 64 µg/mL | 16 µg/mL | 20 µM | 64 µg/mL | 16 µg/mL |  |  |
| N#Cc1c(NC(=O)c2cccc(OCCCN)c2)sc2c1CCCC2 |  |  |  |  |  |  |  |  |  | 53% | 75% |
| N#Cc1c(NC(=O)c2cc(OCCCN)ccc2Cl)sc2c1CCCC2 | 32 µg/mL | 128 µg/mL | 32 µg/mL | 272 µM | 64 µg/mL | 32 µg/mL | 128 µM | 64 µg/mL | 32 µg/mL |  |  |
| Cl.N#Cc1c(NC(=O)c2cccc(OCCNC(=N)N)c2)sc2c1CCCC2 | 16 µg/mL | 64 µg/mL | 16 µg/mL | 258 µM | 64 µg/mL | > 256 µg/mL | 167 µM | 64 µg/mL | 64 µg/mL |  |  |
| N#Cc1c(NC(=O)c2cc(OCCN)ccc2Cl)sc2c1CCN(Cc1cccc(O)c1)C2 | 64 µg/mL | > 256 µg/mL | 64 µg/mL | 150 µM | 128 µg/mL | 64 µg/mL | 119 µM | 128 µg/mL | 64 µg/mL |  |  |
| Cl.N#Cc1c(NC(=O)c2cc(OCCNC(=N)N)ccc2Cl)sc2c1CCN(Cc1cccc(O)c1)C2 | 32 µg/mL | 32 µg/mL | 64 µg/mL | 143 µM | 128 µg/mL | 64 µg/mL | 117 µM | 128 µg/mL | 64 µg/mL |  |  |
| COC(=O)c1ccc(CN2CCc3c(sc(NC(=O)c4cc(OCCNC(=O)C(F)(F)F)ccc4Cl)c3C#N)C2)cc1 | > 256 µg/mL | > 256 µg/mL | > 256 µg/mL | 255 µM | > 256 µg/mL | > 256 µg/mL |  | > 256 µg/mL | > 256 µg/mL | 55% |  |
| N#Cc1c(NC(=O)c2cc(OCCNC(=O)C(F)(F)F)ccc2Cl)sc2c1CCN(Cc1ccccc1)C2 | > 256 µg/mL | > 256 µg/mL | > 256 µg/mL |  | > 256 µg/mL | > 256 µg/mL | 172 µM | > 256 µg/mL | > 256 µg/mL |  | 46% |
| COc1ccc(CN2CCc3c(sc(NC(=O)c4cc(OCCNC(=N)N)ccc4Cl)c3C#N)C2)cc1.Cl | 8 µg/mL | 32 µg/mL | 32 µg/mL | 78 µM | 32 µg/mL | 32 µg/mL | 61 µM | 32 µg/mL | 32 µg/mL |  |  |
| Cl.N#Cc1c(NC(=O)c2cc(OCCNC(=N)N)ccc2Cl)sc2c1CCCC2 | 8 µg/mL | 64 µg/mL | 8 µg/mL | 56 µM | 16 µg/mL | 8 µg/mL | 75 µM | 16 µg/mL | 8 µg/mL |  |  |
| N#Cc1c(NC(=O)c2cc(OCCNC(=O)C(F)(F)F)ccc2Cl)sc2c1CCN(Cc1ccc(-n3cnnn3)cc1)C2 | 64 µg/mL | > 256 µg/mL | > 256 µg/mL | 152 µM | > 256 µg/mL | > 256 µg/mL | 103 µM | > 256 µg/mL | > 256 µg/mL |  |  |
| N#Cc1c(NC(=O)c2cccc(OCn3cc(Cl)cn3)c2)sc2c1CCC2 |  |  |  | 56 µM |  |  | 126 µM |  |  |  |  |
| N#Cc1c(NC(=O)c2cc(OCCN)ccc2Cl)sc2c1CCN(Cc1ccc(-n3cnnn3)cc1)C2 | > 256 µg/mL | > 256 µg/mL | > 256 µg/mL | 83 µM | > 256 µg/mL | > 256 µg/mL | 454 µM | > 256 µg/mL | > 256 µg/mL |  |  |
| Cl.N#Cc1c(NC(=O)c2cc(OCCCNC(=N)N)ccc2Cl)sc2c1CCCC2 | 8 µg/mL | > 256 µg/mL | 16 µg/mL | 102 µM | 32 µg/mL | 32 µg/mL | 78 µM | 32 µg/mL | 32 µg/mL |  |  |
| Cl.N#Cc1c(NC(=O)c2cc(OCCN)ccc2Cl)sc2c1CCCC2 | 32 µg/mL | 128 µg/mL | 32 µg/mL | 208 µM | 128 µg/mL | 32 µg/mL | 170 µM | 128 µg/mL | 32 µg/mL |  |  |
| COc1ccc(CN2CCc3c(sc(NC(=O)c4cc(OCCNC(=O)C(F)(F)F)ccc4Cl)c3C#N)C2)cc1 | > 256 µg/mL | > 256 µg/mL | > 256 µg/mL |  | > 256 µg/mL | > 256 µg/mL | 154 µM | > 256 µg/mL | > 256 µg/mL |  | 81% |
| N#Cc1c(NC(=O)c2cc(OCCN)ccc2Cl)sc2c1CCC(c1ccc(O)cc1)C2 (stereo not given) | 8 µg/mL | > 256 µg/mL | 32 µg/mL | 81 µM | > 256 µg/mL | 16 µg/mL | 58 µM | > 256 µg/mL | 16 µg/mL |  |  |
| CC(=O)Oc1ccc(C2CCc3c(sc(NC(=O)c4cc(OCCNC(=O)C(F)(F)F)ccc4Cl)c3C#N)C2)cc1 (stereo not given) |  |  |  |  |  |  |  |  |  | 98% | 101% |
